# Published values from different studies.
# Compare with care: the assays were run in different laboratories.
# BCHE: Cholinesterase (BCHE, Equus caballus, UniProt P81908)
# SLC6A4: Sodium-dependent serotonin transporter (SLC6A4, Homo sapiens, UniProt P31645)
SMILES,target,test,setting,IC50 [µM]
NC(=O)NO,"Urease (Canavalia ensiformis, UniProt P07374)","enzyme activity, inhibitor",,7.42
C[C@H](N)Cn1ncc2ccc3c(c21)CCCO3,"D(1A) dopamine receptor (DRD1, Homo sapiens, UniProt P21728)","ligand displacement, radioligand",,138
CC=C1[C@H]2C=C(C)C[C@]1(N)c1cc(OCCCC)c(=O)[nH]c1C2,BCHE,"enzyme activity, inhibitor, Ellman",,16.9
O=C(CNC(=S)NN=Cc1ccc([N+](=O)[O-])cc1)c1ccc(Cl)cc1,BCHE,"enzyme activity, inhibitor, Ellman",,425
CC(=O)N1C[C@H](CCN2CC=C(c3c[nH]c4cc(Cl)ccc34)CC2)c2ccccc21,SLC6A4,"ligand displacement, radioligand",cell membranes,0.0818
C#CCNc1nc(NCCCCC2CCN(Cc3ccccc3)CC2)c(C#N)c(-c2ccccc2)c1C#N,BCHE,"enzyme activity, inhibitor, Ellman",,0.61
Clc1ccc2c(C3=CCN(CC[C@@H]4CNc5ccccc54)CC3)c[nH]c2c1,SLC6A4,"ligand displacement, radioligand",cell membranes,0.205
CC=C1[C@H]2C=C(C)C[C@]1(N)c1cc(I)c(=O)[nH]c1C2,BCHE,"enzyme activity, inhibitor, Ellman",,325
CCOc1ccc(C=NNC(=S)NCC(=O)c2ccc(Cl)cc2)cc1,BCHE,"enzyme activity, inhibitor, Ellman",,334
I/C=C/CN1CCN(CCc2ccc3c(c2)CCO3)CC1,"Sigma non-opioid intracellular receptor 1 (Sigmar1, Mus musculus, UniProt O55242)","ligand displacement, radioligand",cell membranes,0.00068
CC=C1[C@H]2C=C(C)C[C@]1(N)c1cc(C#N)c(=O)[nH]c1C2,BCHE,"enzyme activity, inhibitor, Ellman",,1050
O=P(O)(O)Oc1ccccc1OP(=O)(O)O,"Signal transducer and activator of transcription 5A, SH2 (Homo sapiens, UniProt P42229)","ligand displacement, FP",,69
CC=C1[C@H]2C=C(C)C[C@]1(N)c1cc(N)c(=O)[nH]c1C2,BCHE,"enzyme activity, inhibitor, Ellman",,525
C[C@@H](O)[C@@H]1NC(=O)[C@H](CCCCN)NC(=O)[C@@H](Cc2c[nH]c3ccccc23)NC(=O)[C@H](Cc2ccc(O)cc2)NC(=O)[C@@H](NC(=O)[C@@H](Cc2ccccc2)NC(=O)CCC(C(=O)O)N2CCN(C(CCC(=O)O)C(=O)O)CCN(C(CCC(=O)O)C(=O)O)CC2)CSSC[C@@H](C(=O)N[C@H](CO)[C@@H](C)O)NC1=O (some centres unmarked),"Somatostatin receptor type 2 (Rattus norvegicus, UniProt P30680)","ligand displacement, radioligand",,0.125
